Measurements pooled from the literature.
Each line is one published result; the experiments were not run side by side.
AChE: AChE (Phlebotomus papatasi, UniProt M1F887)
ESR1: Estrogen receptor (ESR1, Homo sapiens, UniProt P03372)
M-phase phosphoprotein 8 chromodomain: M-phase phosphoprotein 8, chromodomain (Homo sapiens, UniProt Q99549)

Structure (SMILES) | target | observed | mode | method | quantity | result
CC[n+]1c(-c2ccccc2)c2cc(N)ccc2c2ccc(N)cc21 | AChE | enzyme activity | inhibitor |  | IC50 | 14.1 µM
Clc1ccc(-c2ccc(Cl)cc2Cl)cc1 | ESR1 | reporter gene | agonist | luciferase | EC50 | 27 µM
CCN(CCCC[C@H](NC(=O)[C@H](CC(C)C)NC(=O)[C@H](C)NC(=O)[C@H](Cc1cccnc1)NC(=O)c1cccnc1)C(=O)N[C@@H](CO)C(N)=O)C(C)C | M-phase phosphoprotein 8 chromodomain | cell-free assay |  | TR-FRET | IC50 | 1.8 µM
Oc1ccc(-c2ccc(Cl)cc2)c(Cl)c1 | ESR1 | reporter gene | agonist | luciferase | EC50 | 0.1 µM
CCCCCNC(=N)N/N=C/c1c[nH]c2ccc(OC)cc12 | 5-hydroxytryptamine receptor 1A (HTR1A, Homo sapiens, UniProt P08908) | calcium signal | agonist | fluorescence | EC50 | 18 µM
N[C@@H](Cc1ccc(O)cc1)C(=O)O | Iodotyrosine deiodinase (Haliscomenobacter hydrossis, UniProt F4KU78) | binding |  | fluorescence | Kd | > 1200 µM
CCN(CCCC[C@H](NC(=O)[C@H](CC(C)C)NC(=O)[C@H](C)NC(=O)[C@H](Cc1ccccc1)NC(=O)c1ccc(N(C)C)cc1)C(=O)N[C@@H](CO)C(N)=O)C(C)C | M-phase phosphoprotein 8 chromodomain | cell-free assay |  | TR-FRET | IC50 | 0.38 µM
C[C@H]1CCC[C@H](O)CCC/C=C/c2cc(O)cc(O)c2C(=O)O1 | ESR1 | reporter gene | agonist | luciferase | EC50 | 0.00013 µM
CCN(CCCC[C@H](NC(=O)[C@H](CC(C)C)NC(=O)[C@H](C)NC(=O)[C@H](Cc1ccco1)NC(=O)c1cccnc1)C(=O)N[C@@H](CO)C(N)=O)C(C)C | M-phase phosphoprotein 8 chromodomain | cell-free assay |  | TR-FRET | IC50 | 11 µM
Clc1ccc(Cl)c(-c2ccccc2Cl)c1 | ESR1 | reporter gene | agonist | luciferase | EC50 | 9 µM
COc1cc2c3cc1Oc1cc(ccc1O)C[C@@H]1c4c(cc(OC)c(O)c4Oc4ccc(cc4)C[C@@H]3N(C)CC2)CC[N+]1(C)C | AChE | enzyme activity | inhibitor |  | IC50 | 38.9 µM
CCCC[C@@H](NC(=O)[C@@H](N)Cc1c(C)cc(O)cc1C)C(=O)NCC(=O)N[C@@H](Cc1ccc(F)cc1)C(=O)N(C)CCC[C@@]1(c2ccc(F)cc2)OCc2cc(C#N)ccc21 | Alpha-2C adrenergic receptor (ADRA2C, Homo sapiens, UniProt P18825) | ligand displacement |  | radioligand | Ki | 0.28 µM
C[C@H]1CCC[C@H](O)CCCCCc2cc(O)cc(O)c2C(=O)O1 | ESR1 | reporter gene | agonist | luciferase | EC50 | 0.000134 µM
CCN(CCCC[C@H](NC(=O)[C@H](CC(C)C)NC(=O)[C@H](C)NC(=O)[C@H](Cc1c(F)c(F)c(F)c(F)c1F)NC(=O)c1cccnc1)C(=O)N[C@@H](CO)C(N)=O)C(C)C | M-phase phosphoprotein 8 chromodomain | cell-free assay |  | TR-FRET | IC50 | 1.6 µM
